Data: ChEMBL document CHEMBL3112533, “Synthesis of novel, peptidic kinase inhibitors with cytostatic/cytotoxic activity” (Bioorg Med Chem, 2014)
pIC50: −log10 of the molar value. Active and inactive are the calls of the source. The rule behind the calls is not given here.

How the values were obtained:
[1] = Cytotoxicity against mouse RAS-3T3 cells by crystal violet assay; format: functional, cell-based; details: NIH3T3
Method in brief: (§1)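 Parental NIH-3T3 fibroblasts and Ha-Ras-transfected RAS-3T3 cells were grown in DMEM with 10% FBS, […] and antibiotic-antimycotic at 37°C in 5% CO2. Growth retardation/cytotoxicity was read by crystal violet staining. Compounds came from 10 mM DMSO stocks.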

NIH3T3 = assay: Cytotoxicity against mouse NIH/3T3 cells by crystal violet assay; format: cell-based; method in brief: as §1
Homo sapiens = species: Homo sapiens; assay: Inhibition of MEK/ERK1 (unknown origin) using MBP/[gamma-32P]ATP as substrate after 10 mins by scintillation counting
Method in brief: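 Compound at 10–150 μM in MOPS pH 7.2 buffer with β-glycerophosphate, EGTA, orthovanadate and DTT. [γ-32P]ATP at 10 μCi/reaction, 10 min at 30°C. Phosphorylated MBP was captured on P81 paper and counted by scintillation. Run in quadruplicate and given as % of no-compound control.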

RAS-3T3 [2] = assay: Inhibition of MEK-mediated ERK1/2 phosphorylation in mouse RAS-3T3 cells at 40 uM by Western-blot analysis; format: cell-based
Method in brief: (§2)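 RAS-3T3 cells were starved overnight in 2% FBS, then given 10% FBS medium with compound for 4 h. Cells were lysed in Triton X-100/Tris/EDTA/NaCl buffer with protease inhibitors. 50 μg of protein was run on 10% SDS-PAGE and blotted to nitrocellulose, with loading checked by Ponceau. Blots were probed with anti-pERK and anti-total ERK antibodies and detected by HRP chemiluminescence. Untreated cells were controls.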

[3] = target: Platelet-derived growth factor receptor beta (Homo sapiens) (UniProt P09619); assay: Inhibition of PDGFRbeta (unknown origin) at 10 uM
Method in brief: (§3)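 ADP-Glo luminescent kinase assay. Inhibitor at 10 μM was preincubated with kinase (1 ng) for 10 min at 25°C. Substrate (10–60 μM) and ATP (25 μM) were then added and the mix incubated 1 h at 24°C. ADP-Glo reagent was added for 40 min, then detection reagent for 30 min, and luminescence was read. Activity is given as % of uninhibited kinase. Mean ± SD of 2 independent experiments.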

[4] = target: TRAF2 and NCK-interacting protein kinase (Homo sapiens) (UniProt Q9UKE5); assay: Inhibition of TNIK (unknown origin) at 10 uM; method in brief: as §3
[5] = target: ALK tyrosine kinase receptor (Homo sapiens) (UniProt Q9UM73); assay: Inhibition of ALK (unknown origin) at 10 uM; method in brief: as §3
[6] = target: Tyrosine-protein kinase BTK (Homo sapiens) (UniProt Q06187); assay: Inhibition of BTK (unknown origin) at 10 uM; method in brief: as §3
[7] = target: Tyrosine-protein kinase JAK2 (Homo sapiens) (UniProt O60674); assay: Inhibition of JAK2 (unknown origin) at 10 uM; method in brief: as §3
[8] = target: Fibroblast growth factor receptor 2 (Homo sapiens) (UniProt P21802); assay: Inhibition of FGFR2 (unknown origin) at 10 uM; method in brief: as §3
[9] = target: T1, Tyrosine-protein kinase JAK3 (Homo sapiens) (UniProt P52333); assay: Inhibition of JAK3 (unknown origin) at 10 uM; method in brief: as §3
T1 sequence (whole entry): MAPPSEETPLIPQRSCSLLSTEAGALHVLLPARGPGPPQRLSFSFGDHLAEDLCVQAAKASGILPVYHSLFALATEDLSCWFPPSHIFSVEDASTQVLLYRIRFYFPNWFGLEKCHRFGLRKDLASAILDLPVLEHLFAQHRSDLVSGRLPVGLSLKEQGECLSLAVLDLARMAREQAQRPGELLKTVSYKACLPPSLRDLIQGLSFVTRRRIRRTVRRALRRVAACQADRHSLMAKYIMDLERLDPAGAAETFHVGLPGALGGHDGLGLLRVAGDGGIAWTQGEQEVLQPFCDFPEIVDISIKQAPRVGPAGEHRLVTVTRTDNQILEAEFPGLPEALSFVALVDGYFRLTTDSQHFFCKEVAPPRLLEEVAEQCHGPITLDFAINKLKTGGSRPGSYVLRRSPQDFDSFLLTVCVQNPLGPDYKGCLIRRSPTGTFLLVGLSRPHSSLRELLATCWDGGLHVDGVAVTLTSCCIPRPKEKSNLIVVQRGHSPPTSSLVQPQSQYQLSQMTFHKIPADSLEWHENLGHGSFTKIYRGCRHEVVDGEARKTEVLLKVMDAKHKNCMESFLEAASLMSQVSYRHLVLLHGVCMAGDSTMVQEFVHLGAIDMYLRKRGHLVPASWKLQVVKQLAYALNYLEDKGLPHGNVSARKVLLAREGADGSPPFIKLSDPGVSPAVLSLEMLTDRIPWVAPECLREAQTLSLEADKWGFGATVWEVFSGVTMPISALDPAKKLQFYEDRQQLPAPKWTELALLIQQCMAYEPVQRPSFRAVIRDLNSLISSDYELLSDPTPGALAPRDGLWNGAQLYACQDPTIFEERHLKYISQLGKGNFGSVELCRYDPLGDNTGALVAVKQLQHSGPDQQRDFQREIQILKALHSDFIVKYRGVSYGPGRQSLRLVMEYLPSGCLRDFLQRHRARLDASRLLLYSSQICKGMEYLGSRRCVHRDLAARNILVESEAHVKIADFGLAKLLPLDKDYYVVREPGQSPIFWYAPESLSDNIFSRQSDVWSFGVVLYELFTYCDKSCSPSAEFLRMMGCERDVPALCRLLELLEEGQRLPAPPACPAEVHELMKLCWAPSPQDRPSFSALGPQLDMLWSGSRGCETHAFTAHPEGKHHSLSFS

[10] = target: Mitogen-activated protein kinase 3 (Homo sapiens) (UniProt P27361); assay: Competitive inhibition of activated ERK1 (unknown origin) using […] as substrate
Method in brief: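 Activated pERK1 (20 ng) with inhibitor held at 5 μM and MBP varied from 0.2 to 200 μg per reaction. Non-radioactive ATP at 0.2 μM. Remaining ATP was measured by luciferase luminescence, and activity was taken from ATP consumption. Controls lacked inhibitor but had matching MBP amounts. Mean ± SD from 3 independent experiments.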

[11] = target: Insulin-like growth factor 1 receptor (Homo sapiens) (UniProt P08069); assay: Inhibition of IGF1R (unknown origin) at 10 uM; method in brief: as §3
RAS-3T3 [12] = assay: Inhibition of MEK in mouse RAS-3T3 cells assessed as effect on unphosphorylated ERK1/2 at 40 uM by Western-blot analysis; format: cell-based; method in brief: as §2
[13] = target: T2, Aurora kinase A (Homo sapiens) (UniProt O14965); assay: Inhibition of aurora-A (unknown origin) at 10 uM; method in brief: as §3
T2 sequence (whole entry): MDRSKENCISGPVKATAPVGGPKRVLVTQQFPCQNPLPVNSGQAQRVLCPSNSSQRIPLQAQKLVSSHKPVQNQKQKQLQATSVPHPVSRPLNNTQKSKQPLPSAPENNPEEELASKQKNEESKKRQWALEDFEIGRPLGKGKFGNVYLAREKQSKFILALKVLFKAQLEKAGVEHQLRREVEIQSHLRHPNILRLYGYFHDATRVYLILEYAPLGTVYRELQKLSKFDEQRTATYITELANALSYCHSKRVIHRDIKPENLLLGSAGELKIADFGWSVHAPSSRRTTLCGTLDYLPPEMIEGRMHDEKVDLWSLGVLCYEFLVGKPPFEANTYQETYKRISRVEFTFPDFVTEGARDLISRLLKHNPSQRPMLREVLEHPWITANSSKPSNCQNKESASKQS

[14] = target: Vascular endothelial growth factor receptor 2 (Homo sapiens) (UniProt P35968); assay: Inhibition of KDR (unknown origin) at 10 uM; method in brief: as §3
[15] = target: Mitogen-activated protein kinase 3 (Homo sapiens) (UniProt P27361); assay: Inhibition of activated ERK1 (unknown origin) using […] as substrate
Method in brief: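 Activated pERK1 (20 ng) with MBP (20 μg) and compound at final 0.05–5 μM. Non-radioactive ATP at 0.2 μM. Residual ATP was measured by luciferase luminescence, and relative activity was derived from ATP consumption versus compound-free control. Mean ± SD from 3 independent experiments.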

RAS-3T3 [16] = assay: Inhibition of MEK-mediated ERK1/2 phosphorylation in mouse RAS-3T3 cells at 40 uM by ELISA; format: cell-based
Method in brief: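 RAS-3T3 cells were pre-starved overnight in 2% FBS, then treated with compound in 10% FBS medium for 4 h. Lysates were assayed with a pERK1/2-specific sandwich ELISA and absorbance read at 405 nm. Untreated cells were controls.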

[17] = target: Epidermal growth factor receptor (Homo sapiens) (UniProt P00533); assay: Inhibition of EGFR (unknown origin) at 10 uM; method in brief: as §3
[18] = target: Receptor-type tyrosine-protein kinase FLT3 (Homo sapiens) (UniProt P36888); assay: Inhibition of FLT3 (unknown origin) at 10 uM; method in brief: as §3
[19] = target: Serine/threonine-protein kinase pim-1 (Homo sapiens) (UniProt P11309); assay: Inhibition of PIM1 (unknown origin) at 10 uM; method in brief: as §3

Sequence of Mitogen-activated protein kinase 3 (Homo sapiens) (P27361 whole entry): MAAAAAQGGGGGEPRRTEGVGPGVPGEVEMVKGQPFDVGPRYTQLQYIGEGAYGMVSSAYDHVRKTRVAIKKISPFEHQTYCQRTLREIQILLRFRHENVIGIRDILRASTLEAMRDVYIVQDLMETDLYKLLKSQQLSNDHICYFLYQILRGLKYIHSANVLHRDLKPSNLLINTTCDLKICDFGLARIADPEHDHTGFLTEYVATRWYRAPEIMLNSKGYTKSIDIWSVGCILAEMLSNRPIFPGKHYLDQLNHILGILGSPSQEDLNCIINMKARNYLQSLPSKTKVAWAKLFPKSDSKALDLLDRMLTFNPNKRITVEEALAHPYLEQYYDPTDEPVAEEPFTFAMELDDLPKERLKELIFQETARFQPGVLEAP
Sequence of TRAF2 and NCK-interacting protein kinase (Homo sapiens) (Q9UKE5 whole entry, looked up): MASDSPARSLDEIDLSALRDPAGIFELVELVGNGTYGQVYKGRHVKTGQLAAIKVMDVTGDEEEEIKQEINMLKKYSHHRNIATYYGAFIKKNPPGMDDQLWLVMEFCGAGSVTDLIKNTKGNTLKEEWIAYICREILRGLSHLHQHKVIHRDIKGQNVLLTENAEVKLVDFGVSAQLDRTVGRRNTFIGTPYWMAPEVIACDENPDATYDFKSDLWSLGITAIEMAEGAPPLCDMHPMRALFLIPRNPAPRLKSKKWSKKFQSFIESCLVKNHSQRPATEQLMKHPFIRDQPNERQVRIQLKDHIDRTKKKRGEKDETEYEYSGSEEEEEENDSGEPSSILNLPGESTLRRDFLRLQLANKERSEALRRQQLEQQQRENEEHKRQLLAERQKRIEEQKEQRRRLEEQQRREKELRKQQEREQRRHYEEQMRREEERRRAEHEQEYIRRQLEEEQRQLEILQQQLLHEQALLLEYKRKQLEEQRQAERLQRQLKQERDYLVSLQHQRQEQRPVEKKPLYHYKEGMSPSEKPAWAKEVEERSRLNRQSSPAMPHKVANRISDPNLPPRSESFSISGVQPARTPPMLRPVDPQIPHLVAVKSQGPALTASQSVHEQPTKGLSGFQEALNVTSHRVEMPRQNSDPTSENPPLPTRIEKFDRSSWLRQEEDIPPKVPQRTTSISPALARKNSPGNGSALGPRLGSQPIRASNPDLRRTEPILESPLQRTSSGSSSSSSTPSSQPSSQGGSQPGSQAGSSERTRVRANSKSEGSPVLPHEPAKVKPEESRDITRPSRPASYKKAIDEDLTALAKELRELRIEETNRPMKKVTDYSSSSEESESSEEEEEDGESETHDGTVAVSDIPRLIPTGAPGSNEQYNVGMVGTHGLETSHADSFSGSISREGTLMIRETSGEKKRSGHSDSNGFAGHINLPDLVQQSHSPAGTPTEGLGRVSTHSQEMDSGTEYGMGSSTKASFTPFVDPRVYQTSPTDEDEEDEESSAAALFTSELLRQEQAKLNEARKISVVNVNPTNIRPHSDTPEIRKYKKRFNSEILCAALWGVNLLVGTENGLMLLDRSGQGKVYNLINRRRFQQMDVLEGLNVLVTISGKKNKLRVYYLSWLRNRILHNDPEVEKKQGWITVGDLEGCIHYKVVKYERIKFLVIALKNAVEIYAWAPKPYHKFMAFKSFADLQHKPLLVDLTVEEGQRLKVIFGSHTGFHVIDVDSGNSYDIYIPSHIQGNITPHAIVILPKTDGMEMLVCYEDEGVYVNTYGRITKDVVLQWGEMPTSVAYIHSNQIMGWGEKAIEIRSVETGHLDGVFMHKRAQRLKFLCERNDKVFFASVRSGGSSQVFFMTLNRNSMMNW
Sequence of Epidermal growth factor receptor (Homo sapiens) (P00533 whole entry): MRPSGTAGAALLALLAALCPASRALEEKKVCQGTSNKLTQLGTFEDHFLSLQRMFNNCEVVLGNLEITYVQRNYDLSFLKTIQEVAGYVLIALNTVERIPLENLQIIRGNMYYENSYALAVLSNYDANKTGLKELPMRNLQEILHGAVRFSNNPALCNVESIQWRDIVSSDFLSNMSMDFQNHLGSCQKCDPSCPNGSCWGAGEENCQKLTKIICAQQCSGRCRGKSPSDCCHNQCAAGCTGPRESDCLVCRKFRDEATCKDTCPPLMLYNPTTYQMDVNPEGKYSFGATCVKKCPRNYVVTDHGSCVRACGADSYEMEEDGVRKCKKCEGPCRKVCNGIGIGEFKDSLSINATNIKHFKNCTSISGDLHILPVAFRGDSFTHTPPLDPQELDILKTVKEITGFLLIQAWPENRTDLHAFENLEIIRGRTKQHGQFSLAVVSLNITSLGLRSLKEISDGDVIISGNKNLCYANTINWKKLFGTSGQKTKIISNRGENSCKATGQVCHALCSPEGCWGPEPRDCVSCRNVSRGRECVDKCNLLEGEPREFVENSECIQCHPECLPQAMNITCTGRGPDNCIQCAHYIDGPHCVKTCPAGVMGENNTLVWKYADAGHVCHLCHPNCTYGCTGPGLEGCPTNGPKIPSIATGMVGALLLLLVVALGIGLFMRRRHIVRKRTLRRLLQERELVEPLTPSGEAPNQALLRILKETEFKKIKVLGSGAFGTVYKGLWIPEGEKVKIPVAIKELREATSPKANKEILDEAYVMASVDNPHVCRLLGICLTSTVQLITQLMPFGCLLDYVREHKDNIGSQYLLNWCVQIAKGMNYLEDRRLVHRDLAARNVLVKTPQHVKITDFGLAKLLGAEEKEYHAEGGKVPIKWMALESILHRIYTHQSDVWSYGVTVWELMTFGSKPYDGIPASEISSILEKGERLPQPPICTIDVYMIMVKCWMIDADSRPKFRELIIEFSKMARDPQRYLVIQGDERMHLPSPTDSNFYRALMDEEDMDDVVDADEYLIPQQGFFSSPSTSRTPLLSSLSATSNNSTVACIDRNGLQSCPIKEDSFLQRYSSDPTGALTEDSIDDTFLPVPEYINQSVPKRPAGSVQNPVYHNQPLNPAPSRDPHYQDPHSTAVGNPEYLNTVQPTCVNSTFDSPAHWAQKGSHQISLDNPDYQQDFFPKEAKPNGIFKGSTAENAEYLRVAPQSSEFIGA
Sequence of Platelet-derived growth factor receptor beta (Homo sapiens) (P09619 whole entry): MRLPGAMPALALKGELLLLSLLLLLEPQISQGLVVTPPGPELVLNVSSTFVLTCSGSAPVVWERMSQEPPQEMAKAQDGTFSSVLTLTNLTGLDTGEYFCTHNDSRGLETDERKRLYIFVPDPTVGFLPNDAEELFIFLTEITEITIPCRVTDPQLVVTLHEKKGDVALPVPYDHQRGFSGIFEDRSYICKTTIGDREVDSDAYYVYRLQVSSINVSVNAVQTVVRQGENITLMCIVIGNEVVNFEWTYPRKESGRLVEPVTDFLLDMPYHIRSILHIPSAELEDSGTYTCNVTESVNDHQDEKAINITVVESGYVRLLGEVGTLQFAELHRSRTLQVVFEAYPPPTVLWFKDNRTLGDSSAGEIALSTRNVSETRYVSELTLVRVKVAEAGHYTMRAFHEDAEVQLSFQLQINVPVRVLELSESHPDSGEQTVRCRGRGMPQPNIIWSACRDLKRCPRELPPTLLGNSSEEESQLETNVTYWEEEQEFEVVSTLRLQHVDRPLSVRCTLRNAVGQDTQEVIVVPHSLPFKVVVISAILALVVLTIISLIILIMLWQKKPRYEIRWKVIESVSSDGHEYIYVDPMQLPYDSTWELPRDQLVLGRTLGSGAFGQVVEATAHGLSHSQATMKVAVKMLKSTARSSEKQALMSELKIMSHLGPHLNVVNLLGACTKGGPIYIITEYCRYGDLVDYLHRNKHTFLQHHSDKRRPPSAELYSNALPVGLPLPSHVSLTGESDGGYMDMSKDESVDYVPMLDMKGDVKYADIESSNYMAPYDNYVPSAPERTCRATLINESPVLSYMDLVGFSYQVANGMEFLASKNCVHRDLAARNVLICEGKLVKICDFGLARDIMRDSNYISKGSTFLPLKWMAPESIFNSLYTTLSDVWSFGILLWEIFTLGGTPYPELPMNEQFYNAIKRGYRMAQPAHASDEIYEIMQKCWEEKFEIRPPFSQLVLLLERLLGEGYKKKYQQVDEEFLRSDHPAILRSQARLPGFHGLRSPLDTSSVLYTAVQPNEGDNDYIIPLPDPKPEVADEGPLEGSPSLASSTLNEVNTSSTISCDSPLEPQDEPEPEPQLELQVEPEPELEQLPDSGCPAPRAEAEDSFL
Sequence of Receptor-type tyrosine-protein kinase FLT3 (Homo sapiens) (P36888 whole entry): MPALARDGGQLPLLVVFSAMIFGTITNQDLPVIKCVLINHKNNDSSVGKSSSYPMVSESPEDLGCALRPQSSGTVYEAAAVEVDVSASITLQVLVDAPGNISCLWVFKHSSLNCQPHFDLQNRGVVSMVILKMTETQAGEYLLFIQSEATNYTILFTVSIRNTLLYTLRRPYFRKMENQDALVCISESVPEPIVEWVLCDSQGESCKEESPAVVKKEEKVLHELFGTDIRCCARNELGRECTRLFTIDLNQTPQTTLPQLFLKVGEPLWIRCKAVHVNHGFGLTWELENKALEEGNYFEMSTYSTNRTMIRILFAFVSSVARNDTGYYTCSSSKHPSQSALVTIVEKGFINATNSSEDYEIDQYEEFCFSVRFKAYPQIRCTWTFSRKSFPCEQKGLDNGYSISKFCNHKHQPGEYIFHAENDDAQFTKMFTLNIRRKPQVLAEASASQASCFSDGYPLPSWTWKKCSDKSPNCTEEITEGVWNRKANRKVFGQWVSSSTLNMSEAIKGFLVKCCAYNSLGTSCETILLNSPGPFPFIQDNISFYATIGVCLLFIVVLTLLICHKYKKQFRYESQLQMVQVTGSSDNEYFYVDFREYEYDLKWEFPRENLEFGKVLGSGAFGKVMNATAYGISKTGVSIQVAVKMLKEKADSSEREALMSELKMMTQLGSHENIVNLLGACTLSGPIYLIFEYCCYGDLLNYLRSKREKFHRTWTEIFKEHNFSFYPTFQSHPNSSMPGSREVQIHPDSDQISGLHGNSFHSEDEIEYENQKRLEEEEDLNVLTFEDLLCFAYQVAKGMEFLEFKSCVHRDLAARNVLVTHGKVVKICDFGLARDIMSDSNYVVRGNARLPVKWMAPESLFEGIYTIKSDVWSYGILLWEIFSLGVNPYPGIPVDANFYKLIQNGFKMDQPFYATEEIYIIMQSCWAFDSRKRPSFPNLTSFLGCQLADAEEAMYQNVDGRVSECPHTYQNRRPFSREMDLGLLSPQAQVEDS

| Compound | pIC50 [1] | pIC50 (NIH3T3) | also measured |
| --- | --- | --- | --- |
| CCCCCCCCCC(NC(=O)[C@H](CC(C)C)NC(=O)OCc1ccccc1)C(=O)NCc1ccc(OC)cc1 (mixture of isomers) | 4.30 | < 3.70 | – |
| CCCCCCCCCC(C(=O)NCc1ccc(OC)cc1)N(C)C(=O)CNC(=O)OCc1ccccc1 (racemic) | 4.52 | 4.52 | – |
| CCCCCCCC(NC(=O)CNC(=O)OCc1ccccc1)C(=O)NCCc1ccccc1 (racemic) | 4.70 | 4.48 | – |
| CCCCCCCCC[C@@H](NC(=O)CNC(=O)OCc1ccccc1)C(=O)NCc1ccc(OC)cc1 | – | – | inhibition (Homo sapiens): Active |
| COc1ccc(CNC(=O)C(Cc2ccc(OC)cc2)NC(=O)CNC(=O)OCc2ccccc2)cc1 (racemic) | < 4.00 | < 4.00 | – |
| CCCCCCCC(NC(=O)CNC(=O)OCc1ccccc1)C(=O)NCc1ccc(OC)cc1 (racemic) | 4.40 | 4.40 | – |
| COc1ccc(CNC(=O)C(NC(=O)CNC(=O)OCc2ccccc2)C2CCCCC2)cc1 (racemic) | 4.40 | 4.30 | – |
| CCCCCCCCCC(NC(=O)CNC(=O)OCc1ccccc1)C(=O)NCCc1ccccc1 (racemic) | – | – | inhibition (RAS-3T3 [2]): Active; inhibition [3]: inactive; inhibition [4]: inactive; inhibition [5]: inactive; inhibition [6]: inactive; inhibition [7]: inactive; inhibition [8]: inactive; inhibition [9]: inactive; inhibition [10]: Active; inhibition [11]: inactive; inhibition (RAS-3T3 [12]): inactive; inhibition [13]: inactive; inhibition [14]: inactive; inhibition [15]: Dose-dependent effect; inhibition (RAS-3T3 [16]): 90%; inhibition [17]: inactive; inhibition [18]: inactive; inhibition [19]: inactive |
| CCCCCCCCCC(NC(=O)[C@H](Cc1ccccc1)NC(=O)OCc1ccccc1)C(=O)NCc1ccc(OC)cc1 (mixture of isomers) | 4.17 | < 3.70 | – |
| CCCCCCCC(NC(=O)CNC(=O)OCc1ccccc1)C(=O)NCc1ccc(OC)cc1OC (racemic) | 4.40 | 4.30 | – |
| CCCCCCCC(NC(=O)CNC(=O)OCc1ccccc1)C(=O)NCc1ccccc1 (racemic) | 4.48 | 4.42 | – |
| CCCCCCCC(NC(=O)CNC(=O)OCc1ccccc1)C(=O)NC1CCCCC1 (racemic) | 4.52 | 4.40 | – |
| COc1ccc(CNC(=O)C(Cc2ccccc2)NC(=O)CNC(=O)OCc2ccccc2)cc1 (racemic) | < 4.00 | < 4.00 | – |
| CCCCCCCCCC(NC(=O)CNC(=O)OCc1ccccc1)C(=O)NCc1ccc(OC)cc1 (racemic) | 4.72 | 4.26 | inhibition (Homo sapiens): Dose-dependent effect |
| COc1ccc(CNC(=O)C(CC(C)C)NC(=O)CNC(=O)OCc2ccccc2)cc1 (racemic) | < 4.00 | < 4.00 | – |
| CCCCCCCCC[C@H](NC(=O)CNC(=O)OCc1ccccc1)C(=O)NCc1ccc(OC)cc1 | – | – | inhibition (Homo sapiens): Active |
| CCCCCCCCCC(NC(=O)[C@H](C)NC(=O)OCc1ccccc1)C(=O)NCc1ccc(OC)cc1 (mixture of isomers) | 4.26 | 3.82 | – |
| COc1ccc(CNC(=O)C(CCCCCNC(=O)OC(C)(C)C)NC(=O)CNC(=O)OCc2ccccc2)cc1 (racemic) | < 4.00 | < 4.00 | – |
